The results in this text go back to ChEMBL document CHEMBL3603756, “Synthesis and apoptotic activity of new pyrazole derivatives in cancer cell lines” (2015).

For assay [1], the system named is HCT-8. The assay is described as follows: Induction of apoptosis in human HCT8 cells assessed late apoptosis level at 50 ug/ml incubated for 24 hrs by annexin V-FITC and propidium iodide staining based flow cytometry (reference value: 4.8%). It is filed as functional. In general terms: In flow cytometry, cells or beads pass a laser one at a time.
The nature of assay [2]: Reduction in PRKAA2 gene expression in human Hep2 cells at 50 ug/ml incubated for 24 hrs by real-time PCR method. The assay is classed as functional, cell-based. As to conditions: HEp-2. The procedure, abridged:
(§1)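 HEp-2 cells were treated 24 h at 10 or 50 µg/mL. Total RNA was extracted with Trizol, and 2 µg was reverse-transcribed. 50 ng cDNA went into TaqMan real-time PCR with beta-actin as endogenous control. Relative expression was calculated by the ∆∆CT method. Each experiment was run three times.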

The test system of assay [3] is HEp-2. The assay is described as follows: Induction of cell cycle arrest in human Hep2 cells assessed accumulation at S phase at 10 ug/ml incubated for 24 hrs by propidium iodide staining based flow cytometry (reference value: 21.06%). The assay is classed as functional.
Assay [4] relates to HEp-2. The assay is described as follows: Induction of cell cycle arrest in human Hep2 cells assessed accumulation at G2/M phase incubated for 24 hrs by propidium iodide staining based flow cytometry. The assay is classed as functional.
In assay [5] the test system is HEp-2. The assay is described as follows: Induction of cell cycle arrest in human Hep2 cells assessed accumulation at G2/M phase at 10 ug/ml incubated for 24 hrs by propidium iodide staining based flow cytometry (reference value: 7.82%). It is filed as functional.
Assay [6] deals with HCT-8. The assay is described as follows: Induction of apoptosis in human HCT8 cells assessed viable cells level at 50 ug/ml incubated for 24 hrs by annexin V-FITC and propidium iodide staining based flow cytometry (reference value: 93.3%). The assay is classed as functional.
Assay [7] concerns HEp-2. The assay is described as follows: Induction of cell cycle arrest in human Hep2 cells assessed accumulation at S phase at 50 ug/ml incubated for 24 hrs by propidium iodide staining based flow cytometry (reference value: 21.06%). The assay is classed as functional.
Assay [8] in a line: Cytotoxicity against human Hep2 cells assessed as cell viability at 50 ug/ml incubated for 24 hrs by MTS assay. The assay is classed as functional. As to conditions: HEp-2, 24 h, read-out: Activity. In a few lines: (§2)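 Cells were held at 37 °C, 5% CO2 in humid air. HEp-2 (5 x 10³/well) and HCT-8 (7 x 10³/well) grew in DMEM + 10% heat-inactivated FBS and got compound (binary dilutions) 24 h after seeding. THP-1 (5 x 10³ cells, RPMI-1640 + 10% FBS) were added directly to the dilutions. Exposure lasted 24 h. MTS (CellTiter 96 AQueous One) read-out was absorbance at 490 nm.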

Assay [9] can be described thus: Reduction in PRKAA2 gene expression in human Hep2 cells at 10 ug/ml incubated for 24 hrs by real-time PCR method. It is filed as functional, cell-based. The settings on record: HEp-2. In a few lines:
as §1
A general note: Quantitative PCR measures a nucleic acid by following its amplification.

The nature of assay [10]: Cytotoxicity against human HCT8 cells assessed as cell viability at 12.5 ug/ml incubated for 24 hrs by MTS assay. It is filed as functional. As to conditions: HCT-8, 24 h, read-out: Activity. The procedure, abridged:
as §2
A general note: Tetrazolium assays rely on reduction of a dye to a coloured formazan, in cell work by metabolically active cells.

The test system of assay [11] is HEp-2. The assay is described as follows: Induction of cell cycle arrest in human Hep2 cells assessed accumulation at G0/G1 phase at 50 ug/ml incubated for 24 hrs by propidium iodide staining based flow cytometry (reference value: 74.51%). It is filed as functional.
The nature of assay [12]: Cytotoxicity against human HCT8 cells assessed as cell viability at 25 ug/ml incubated for 24 hrs by MTS assay. The assay is classed as functional. The settings on record: HCT-8, 24 h, read-out: Activity. In a few lines:
as §2

Assay [13] in a line: Reduction in PRKAA1 gene expression in human Hep2 cells at 10 ug/ml incubated for 24 hrs by real-time PCR method. The assay is classed as functional, cell-based. The settings on record: HEp-2. The procedure, abridged:
as §1

Assay [14] is described as follows: Reduction in PRKAA1 gene expression in human Hep2 cells at 50 ug/ml incubated for 24 hrs by real-time PCR method. It is filed as functional, cell-based. The settings on record: HEp-2. In a few lines:
as §1

The test system of assay [15] is HCT-8. The assay is described as follows: Induction of apoptosis in human HCT8 cells assessed early apoptosis level at 50 ug/ml incubated for 24 hrs by annexin V-FITC and propidium iodide staining based flow cytometry (reference value: 0.75%). The assay is classed as functional.
Assay [16] relates to HCT-8. The assay is described as follows: Induction of apoptosis in human HCT8 cells assessed necrosis level at 50 ug/ml incubated for 24 hrs by annexin V-FITC and propidium iodide staining based flow cytometry (reference value: 1.12%). The assay is classed as functional.
Assay [17] deals with THP-1. The assay is described as follows: Cytotoxicity against human THP1 cells assessed as cell viability at 50 ug/ml incubated for 24 hrs by MTS assay. As to conditions: THP-1, 24 h, read-out: Activity. It is filed as functional. In a few lines:
as §2

A short description of assay [18]: Cytotoxicity against human Hep2 cells assessed as cell viability at 25 ug/ml incubated for 24 hrs by MTS assay. The assay is classed as functional. The settings on record: HEp-2, 24 h, read-out: Activity. The procedure, abridged: as §2
Assay [19] is described as follows: Cytotoxicity against human HCT8 cells assessed as cell viability at 50 ug/ml incubated for 24 hrs by MTS assay. It is filed as functional. As to conditions: HCT-8, 24 h, read-out: Activity. In a few lines: as §2
For assay [20], the system named is HEp-2. As to the kind of experiment: Induction of cell cycle arrest in human Hep2 cells assessed accumulation at G0/G1 phase at 10 ug/ml incubated for 24 hrs by propidium iodide staining based flow cytometry (reference value: 74.51%). The assay is classed as functional.
The nature of assay [21]: Cytotoxicity against human Hep2 cells assessed as cell viability at 12.5 ug/ml incubated for 24 hrs by MTS assay. As to conditions: HEp-2, 24 h, read-out: Activity. It is filed as functional. In a few lines:
as §2

Assay [22] relates to HEp-2. The assay is described as follows: Induction of cell cycle arrest in human Hep2 cells assessed accumulation at G2/M phase at 50 ug/ml incubated for 24 hrs by propidium iodide staining based flow cytometry (reference value: 7.82%). The assay is classed as functional.
For assay [23], the system named is THP-1. The assay is described as follows: Cytotoxicity against human THP1 cells assessed as cell viability at 12.5 ug/ml incubated for 24 hrs by MTS assay. The assay is classed as functional. As to conditions: THP-1, 24 h, read-out: Activity. In a few lines: as §2
In assay [24] the test system is THP-1. As to the kind of experiment: Cytotoxicity against human THP1 cells assessed as cell viability at 25 ug/ml incubated for 24 hrs by MTS assay. The settings on record: THP-1, 24 h, read-out: Activity. The assay is classed as functional. In a few lines:
as §2

The source made the active and inactive calls. The calls are words filed in the database; no cut-off is given here.

On to `Cc1cs/c(=N\C(=O)c2cnn(C)c2)n1-c1ccc(Br)cc1`, for which the Activity in the assay on HCT-8 [1] was 3.44%; in the assay with HEp-2 [3], 21.45%; in the assay on HEp-2 [4] it was “Dose-dependent effect”; in the assay on HEp-2 [5], 7.76%; with HCT-8 [6], 89.4%; with HEp-2 [7], 24.2%. The Activity in the assay on HEp-2 [11] is 63.34%; in the assay with HCT-8 [15], 4.47%; in the assay with HCT-8 [16] it was 2.66%; in the assay with HEp-2 [20], 74.24%; with HEp-2 [22] it was 19.45%. In addition, the outcome in assay [2], in assay [9], in assay [13] and in assay [14] was Active. Moreover, the viability at 50 µg/mL amounted to 85% in assay [8], 41.6% in the assay with THP-1 [17] and 89.4% in [19]. Moreover, the viability at 12.5 µg/mL amounted to 100% in assay [10], 100% in assay [21] and 97% in the assay on THP-1 [23]. Moreover, the viability at 25 µg/mL in [12] amounted to 97%; in assay [18], 95%; in the assay on THP-1 [24], 87.6%.
As for `Cn1cc(C(=O)NC(=S)Nc2ccc(Br)cc2)cn1`, the Activity with HCT-8 [1] was 3.83%; in the assay on HEp-2 [3] it was 16.97%; in the assay with HEp-2 [4], “Dose-dependent effect”; in the assay on HEp-2 [5], 9.91%; with HCT-8 [6], 91.7%; in the assay on HEp-2 [7], 22.6%. Moreover, the Activity was 67.63% in the assay on HEp-2 [11]; 2.78% in the assay with HCT-8 [15]; 1.73% in the assay on HCT-8 [16]; 75.28% in the assay on HEp-2 [20]; 18.75% with HEp-2 [22]. Also, the outcome in [2], in assay [9], in [13] and in assay [14] was Active. The results for the viability at 50 µg/mL (in [8]; in the assay with THP-1 [17]; in [19]) were 90%, 37% and 91.7%, respectively. Also, the viability at 12.5 µg/mL (in assay [10]; in assay [21]; in the assay on THP-1 [23]) was 100% each time. Moreover, the values for the viability at 25 µg/mL (in assay [12]; in assay [18]; in the assay on THP-1 [24]) were 100%, 100% and 72.9%, respectively.
Take `Cn1cc(C(=O)/N=C2\SCC(C)(O)N2c2ccc(Br)cc2)cn1` (configuration not stated): the Activity in the assay with HCT-8 [1] is 6.76%; in the assay on HEp-2 [3], 19.2%; in the assay with HEp-2 [4], “Dose-dependent effect”; in the assay with HEp-2 [5], 19.88%; with HCT-8 [6], 85.7%; in the assay on HEp-2 [7] it was 28.71%. In addition, the Activity with HEp-2 [11] was 37.33%; in the assay with HCT-8 [15], 6.22%; in the assay on HCT-8 [16] it was 1.34%; in the assay with HEp-2 [20], 62.35%; in the assay with HEp-2 [22], 39.46%. Also, the outcome in [2], in [9], in [13] and in assay [14] was Active. Further, the values for the viability at 50 µg/mL (in [8]; in the assay on THP-1 [17]; in assay [19]) were 91%, 33.9% and 85.7%, respectively. Also, the viability at 12.5 µg/mL in assay [10] was 98%; in assay [21], 100%; with THP-1 [23] it was 95%. The values for the viability at 25 µg/mL (in assay [12]; in assay [18]; in the assay on THP-1 [24]) were 95%, 92% and 67.4%, respectively.
